Laboratory results as given in ChEMBL document CHEMBL2401705, “Discovery of triazines as potent, selective and orally active PDE4 inhibitors” (Bioorg Med Chem Lett, 2013).
pIC50: −log10 of the molar value. ≈ marks a conversion by molar mass, not a printed value.

Assays:
Mustela putorius furo [1] = assay: Toxicity in po dosed ferret assessed as first emetic dose by measuring occurrence of vomiting episode after 6 hrs; assay type: organism-based; settings: in vivo
Method in brief: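 Ferrets were given oral doses and watched for 6 h after administration for a vomiting episode; the first emetic dose was reported in mg/kg.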

serum albumin = serum albumin (Homo sapiens, UniProt P02768); assay: Binding affinity to human serum albumin; assay type: ADME; settings: read-out: PB (converted)
Mustela putorius furo [2] = assay: Inhibition of LPS-induced neutrophilia in ferret COPD model BAL-fluid at 0.01 mg/kg, po; assay type: functional
Method in brief: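 Ferrets challenged by LPS inhalation, with compound given orally. Read-out is the change in neutrophil count in bronchoalveolar lavage fluid, expressed as percentage inhibition.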

[3] = Aqueous solubility of the compound at pH 7.4; settings: buffer
[4] = Intrinsic clearance in rat liver microsomes; assay type: ADME, Microsome; settings: read-out: CLH
[5] = biological target: 3',5'-cyclic-AMP phosphodiesterase 4A (Homo sapiens, UniProt P27815); assay: Inhibition of human full length PDE4A4 expressed in baculovirus infected sf21 cells
[6] = biological target: High affinity 3',5'-cyclic-AMP phosphodiesterase 7A (Homo sapiens, UniProt Q13946); assay: Inhibition of human full length PDE7A1 expressed in baculovirus infected sf21 cells
Phosphodiesterase 4 = Phosphodiesterase 4 (Homo sapiens, UniProt P27815+Q08499+Q07343+Q08493); assay: Inhibition of PDE4 (unknown origin); assay type: protein assay
Mustela putorius furo [7] = assay: Toxicity in iv dosed ferret assessed as first emetic dose by measuring occurrence of vomiting episode after 6 hrs; assay type: organism-based; settings: in vivo

3',5'-cyclic-AMP phosphodiesterase 4A, sequence (P27815 whole entry): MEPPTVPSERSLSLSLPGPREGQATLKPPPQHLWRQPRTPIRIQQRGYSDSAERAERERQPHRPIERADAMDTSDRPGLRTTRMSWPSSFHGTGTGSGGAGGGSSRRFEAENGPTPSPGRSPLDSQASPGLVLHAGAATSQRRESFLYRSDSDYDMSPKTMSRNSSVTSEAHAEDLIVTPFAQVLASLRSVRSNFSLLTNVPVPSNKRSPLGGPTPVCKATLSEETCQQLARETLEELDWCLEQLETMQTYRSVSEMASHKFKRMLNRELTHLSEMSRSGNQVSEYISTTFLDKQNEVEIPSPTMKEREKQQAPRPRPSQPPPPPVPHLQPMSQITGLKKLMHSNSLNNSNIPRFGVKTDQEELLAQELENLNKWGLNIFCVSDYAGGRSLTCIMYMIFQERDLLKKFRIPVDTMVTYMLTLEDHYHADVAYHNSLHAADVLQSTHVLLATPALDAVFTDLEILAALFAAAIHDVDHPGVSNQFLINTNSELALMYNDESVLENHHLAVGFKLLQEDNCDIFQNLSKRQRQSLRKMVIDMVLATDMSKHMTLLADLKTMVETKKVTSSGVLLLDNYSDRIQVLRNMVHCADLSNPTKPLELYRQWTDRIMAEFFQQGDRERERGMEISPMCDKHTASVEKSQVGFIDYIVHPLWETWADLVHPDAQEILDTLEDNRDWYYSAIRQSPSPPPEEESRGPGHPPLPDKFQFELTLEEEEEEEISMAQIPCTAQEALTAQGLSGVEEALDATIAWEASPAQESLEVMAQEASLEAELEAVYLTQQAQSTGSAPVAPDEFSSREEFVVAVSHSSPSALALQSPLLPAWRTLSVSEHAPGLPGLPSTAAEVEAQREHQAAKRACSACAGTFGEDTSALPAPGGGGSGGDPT
High affinity 3',5'-cyclic-AMP phosphodiesterase 7A, sequence (Q13946 whole entry): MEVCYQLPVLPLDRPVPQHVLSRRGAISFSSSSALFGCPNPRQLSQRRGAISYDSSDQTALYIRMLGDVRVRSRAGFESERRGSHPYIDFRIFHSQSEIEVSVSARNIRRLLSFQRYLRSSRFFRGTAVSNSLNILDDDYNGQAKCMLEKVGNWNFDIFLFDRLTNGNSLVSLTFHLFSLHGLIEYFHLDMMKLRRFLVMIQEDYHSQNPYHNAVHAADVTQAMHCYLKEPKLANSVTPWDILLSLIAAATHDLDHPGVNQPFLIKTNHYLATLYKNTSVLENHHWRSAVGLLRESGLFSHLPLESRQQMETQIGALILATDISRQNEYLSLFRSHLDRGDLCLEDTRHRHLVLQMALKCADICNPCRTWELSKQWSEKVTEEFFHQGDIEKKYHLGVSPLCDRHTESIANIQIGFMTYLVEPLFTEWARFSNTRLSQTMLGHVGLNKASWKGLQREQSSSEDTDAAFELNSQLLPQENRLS
serum albumin, sequence (P02768 whole entry): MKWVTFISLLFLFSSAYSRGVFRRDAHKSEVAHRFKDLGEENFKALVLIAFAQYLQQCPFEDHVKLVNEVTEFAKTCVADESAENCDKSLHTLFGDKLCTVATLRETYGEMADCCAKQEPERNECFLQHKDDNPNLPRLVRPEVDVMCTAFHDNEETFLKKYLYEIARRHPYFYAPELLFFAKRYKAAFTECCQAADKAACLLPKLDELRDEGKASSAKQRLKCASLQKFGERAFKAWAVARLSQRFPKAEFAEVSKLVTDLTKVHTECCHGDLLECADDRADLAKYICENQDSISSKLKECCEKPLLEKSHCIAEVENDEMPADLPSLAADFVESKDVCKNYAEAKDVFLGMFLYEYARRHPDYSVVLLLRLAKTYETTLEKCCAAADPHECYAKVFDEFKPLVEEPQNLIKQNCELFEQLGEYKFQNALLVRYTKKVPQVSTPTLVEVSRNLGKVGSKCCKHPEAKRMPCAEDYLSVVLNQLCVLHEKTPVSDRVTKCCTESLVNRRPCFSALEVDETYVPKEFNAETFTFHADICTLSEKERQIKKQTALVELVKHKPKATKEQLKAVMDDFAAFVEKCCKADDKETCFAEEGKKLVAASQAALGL

Row | Structure (SMILES) | CLint scaled [4] | pIC50 [5] | pIC50 [6] | further results
1 | O=C(Nc1c(Cl)cncc1Cl)c1ccc(OC(F)F)c(OCC2CC2)c1 [ROFLUMILAST] |  |  |  | Activity (Mustela putorius furo [1]): 1 mg/kg; fraction unbound (serum albumin): 0.03; inhibition in vivo at 0.01 mg/kg (Mustela putorius furo [2]): 65%; solubility [3]: 0.0013 mg/mL (≈ 3.22 µM)
2 | CNc1nc(NC2(C#N)CCCCC2C)nc(-n2cncn2)n1 (mixture of isomers) | 5.16 L/h/kg | 9.82 |  | solubility [3]: 0.025 mg/mL
3 | CNc1nc(NC2(C#N)CCCCC2)nc(OC)n1 | 11.8 L/h/kg | 7.72 | 6.28 | 
4 | CCCC(C#N)(CCC)Nc1nc(Cl)nc(NC)n1 |  | 7.22 |  | 
5 | CNc1nc(Nc2ccccc2)nc(NC2(C#N)CCCCC2)n1 |  | 7.25 | < 5.30 | 
6 | CNc1nc(N)nc(NC2(C#N)CCCCC2)n1 |  | < 6.00 |  | 
7 | CN(c1nc(N)nc(Cl)n1)C1(C#N)CCCCC1 |  | 6.25 |  | 
8 | O=S1(=O)CCN(c2nc(NC3CC3)nc(C3CC3)n2)C1 |  |  |  | IC50 (Phosphodiesterase 4): 0.14 µM
9 | CNc1nc(NC2(C#N)CCCCC2)nc(-n2cccn2)n1 | 6.18 L/h/kg | 8.44 | < 5.30 | 
10 | C#CC1(Nc2nc(Cl)nc(NC)n2)CCCCC1 |  | 6.83 |  | 
11 | CNc1nc(NC(C#N)(C2CC2)C2CC2)nc(-n2cncn2)n1 | 0.222 L/h/kg | 9.05 |  | solubility [3]: 0.022 mg/mL (≈ 70.7 µM)
12 | CONc1nc(Cl)nc(NC2(C#N)CCCCC2)n1 |  | 6.78 |  | 
13 | CNc1nc(Cl)nc(NC2(C#N)CCCCCC2)n1 |  | 7.36 |  | 
14 | CNc1nc(C#N)nc(NC2(C#N)CCCCC2)n1 | 7.32 L/h/kg | 7.42 | < 6.00 | 
15 | CNc1nc(Cl)nc(NC(C)(C)C#N)n1 |  | 6.80 |  | 
16 | CNc1nc(NC2(C#N)CCCCC2)nc(-n2cnc3ccccc32)n1 |  | 7.92 | < 6.00 | 
17 | CNc1nc(NC2(C#N)CCCCC2)nc(N2CCCC2)n1 | > 16.6 L/h/kg | 7.42 | < 5.30 | 
18 | N#CC1(Nc2nc(N)nc(Cl)n2)CCCCC1 |  | 5.98 |  | 
19 | CNc1nc(Cl)nc(NC2(C#N)CCCC2)n1 |  | 7.27 |  | 
20 | CNc1nc(Cl)nc(NC(C)(C)C)n1 |  | 6.61 |  | 
21 | COc1ccc(C2CNC(=O)C2)cc1OC1CCCC1 (racemic) [ROLIPRAM] |  |  |  | fraction unbound (serum albumin): 0.42; Activity (Mustela putorius furo [7]): 0.3 mg/kg; solubility [3]: 0.171 mg/mL (≈ 621 µM)
22 | CCC(C)(CC)Nc1nc(Cl)nc(NC)n1 |  | 6.81 |  | 
23 | CNc1nc(NC)nc(NC2(C#N)CCCCC2)n1 | 12.6 L/h/kg | 6.82 | < 6.00 | 
